Experimental data as given in ChEMBL document CHEMBL1129682, “(S)-(-)-4-[4-[2-(isochroman-1-yl)ethyl]-piperazin-1-yl] benzenesulfonamide, a selective dopamine D4 antagonist” (J Med Chem, 1996).

How the values were obtained:
[1] = molecular target: T1, 5-hydroxytryptamine receptor 1A (Rattus norvegicus, UniProt P19327); test: Binding affinity of [3H]-8-OH-DPAT towards 5-hydroxytryptamine 1A receptor in cloned mammalian receptor expressed in cultured cells or from rat whole brain.; assay type: cell-based
T1 sequence (P19327 whole entry): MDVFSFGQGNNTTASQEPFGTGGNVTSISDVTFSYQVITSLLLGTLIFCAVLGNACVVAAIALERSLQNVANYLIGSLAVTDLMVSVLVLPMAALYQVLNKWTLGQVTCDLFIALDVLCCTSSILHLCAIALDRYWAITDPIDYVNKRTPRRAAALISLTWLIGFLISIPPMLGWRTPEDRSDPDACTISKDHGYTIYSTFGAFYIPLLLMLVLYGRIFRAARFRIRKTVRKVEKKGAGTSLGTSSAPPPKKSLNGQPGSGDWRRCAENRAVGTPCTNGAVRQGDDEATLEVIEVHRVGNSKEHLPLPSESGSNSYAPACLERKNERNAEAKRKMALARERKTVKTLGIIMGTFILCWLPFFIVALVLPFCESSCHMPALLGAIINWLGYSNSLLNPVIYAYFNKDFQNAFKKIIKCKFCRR
Outline: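 Radioligand displacement with [3H]-8-OH-DPAT on membranes from cloned mammalian 5-HT1A receptor expressed in cultured cells.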

[2] = molecular target: Serotonin 2 (5-HT2) receptor (Rattus norvegicus, UniProt P30994+P08909+P14842); test: Binding affinity of [3H]ketanserin towards 5-hydroxytryptamine 2 receptor in cloned mammalian receptor expressed in cultured cells or from rat whole brain.; assay type: cell-based
[3] = molecular target: Adrenergic receptor alpha-1 (Rattus norvegicus) (UniProt P15823+P23944+P43140); test: (§1) […] against binding of [3H]prazosin to cloned mammalian Alpha-1 adrenergic receptor expressed in cultured cells or from rat whole brain […]; assay type: cell-based
[4] = molecular target: T2, D(4) dopamine receptor (Rattus norvegicus, UniProt P30729); test: Binding affinity of [3H]spiperone towards Dopamine receptor D4 expressed in cultured cells or from rat whole brain.; assay type: cell-based
T2 sequence (P30729 whole entry): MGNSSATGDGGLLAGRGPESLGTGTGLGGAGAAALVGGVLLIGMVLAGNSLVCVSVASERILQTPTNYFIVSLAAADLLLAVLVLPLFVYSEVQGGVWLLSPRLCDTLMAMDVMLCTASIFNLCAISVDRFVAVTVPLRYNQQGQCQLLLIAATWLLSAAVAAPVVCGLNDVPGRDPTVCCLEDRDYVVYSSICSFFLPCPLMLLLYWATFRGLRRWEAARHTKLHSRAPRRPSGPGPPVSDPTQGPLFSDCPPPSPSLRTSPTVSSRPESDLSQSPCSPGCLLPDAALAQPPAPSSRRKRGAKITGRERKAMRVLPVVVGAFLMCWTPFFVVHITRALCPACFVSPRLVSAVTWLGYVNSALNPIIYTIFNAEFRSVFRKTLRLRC

[5] = molecular target: T3, D(2) dopamine receptor (Rattus norvegicus, UniProt P61169); test: Binding affinity of [3H]U-86170 towards Dopamine receptor D2 in cloned mammalian receptor expressed in cultured cells or from rat whole brain; assay type: cell-based
[6] = molecular target: D(1A) dopamine receptor (Rattus norvegicus, UniProt P18901); test: Binding affinity of [3H]SCH-23,390 towards Dopamine receptor D1 in cloned mammalian receptor expressed in cultured cells or from rat whole brain.; assay type: cell-based
[7] = molecular target: Adrenergic receptor alpha-2 (Rattus norvegicus) (UniProt P22086+P19328+P22909); test: […] against binding of [3H]clonidine to cloned mammalian Alpha-2 adrenergic receptor expressed in cultured cells or from rat whole brain at 1 uM
[8] = molecular target: T4, Adrenergic receptor alpha-1 (Rattus norvegicus, UniProt P15823+P23944+P43140); test: as §1; assay type: cell-based
T4 sequence (P15823 whole entry): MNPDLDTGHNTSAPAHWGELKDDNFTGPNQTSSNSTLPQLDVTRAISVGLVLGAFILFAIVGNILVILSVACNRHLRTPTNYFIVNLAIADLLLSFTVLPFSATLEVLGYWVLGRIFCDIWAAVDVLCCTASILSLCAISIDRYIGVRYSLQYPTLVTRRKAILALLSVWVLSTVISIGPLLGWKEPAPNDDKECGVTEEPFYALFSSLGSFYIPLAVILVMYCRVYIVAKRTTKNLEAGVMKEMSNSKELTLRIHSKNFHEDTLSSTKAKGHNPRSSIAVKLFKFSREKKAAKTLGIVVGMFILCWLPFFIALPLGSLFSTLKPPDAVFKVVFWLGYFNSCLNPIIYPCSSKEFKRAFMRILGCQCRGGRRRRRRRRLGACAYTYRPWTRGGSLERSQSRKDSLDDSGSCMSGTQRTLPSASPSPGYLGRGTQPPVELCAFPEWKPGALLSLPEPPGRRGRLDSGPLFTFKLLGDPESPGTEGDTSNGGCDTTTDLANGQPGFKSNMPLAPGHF
T4 sequence (P23944 whole entry): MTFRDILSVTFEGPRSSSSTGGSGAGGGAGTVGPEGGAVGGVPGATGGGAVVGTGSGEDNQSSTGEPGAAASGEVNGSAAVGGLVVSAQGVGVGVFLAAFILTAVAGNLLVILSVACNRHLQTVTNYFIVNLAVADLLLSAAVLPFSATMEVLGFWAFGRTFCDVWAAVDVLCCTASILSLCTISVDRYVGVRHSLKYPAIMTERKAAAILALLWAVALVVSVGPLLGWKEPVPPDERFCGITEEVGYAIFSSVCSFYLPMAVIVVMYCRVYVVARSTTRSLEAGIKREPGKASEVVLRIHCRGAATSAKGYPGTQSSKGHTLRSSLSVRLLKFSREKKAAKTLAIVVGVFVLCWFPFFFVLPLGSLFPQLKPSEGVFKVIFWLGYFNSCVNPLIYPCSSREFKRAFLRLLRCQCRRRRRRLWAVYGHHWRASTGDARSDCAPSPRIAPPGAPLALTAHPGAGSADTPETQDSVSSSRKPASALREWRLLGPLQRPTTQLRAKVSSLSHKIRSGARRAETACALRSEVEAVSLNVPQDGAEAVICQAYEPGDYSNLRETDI
T4 sequence (P43140 whole entry): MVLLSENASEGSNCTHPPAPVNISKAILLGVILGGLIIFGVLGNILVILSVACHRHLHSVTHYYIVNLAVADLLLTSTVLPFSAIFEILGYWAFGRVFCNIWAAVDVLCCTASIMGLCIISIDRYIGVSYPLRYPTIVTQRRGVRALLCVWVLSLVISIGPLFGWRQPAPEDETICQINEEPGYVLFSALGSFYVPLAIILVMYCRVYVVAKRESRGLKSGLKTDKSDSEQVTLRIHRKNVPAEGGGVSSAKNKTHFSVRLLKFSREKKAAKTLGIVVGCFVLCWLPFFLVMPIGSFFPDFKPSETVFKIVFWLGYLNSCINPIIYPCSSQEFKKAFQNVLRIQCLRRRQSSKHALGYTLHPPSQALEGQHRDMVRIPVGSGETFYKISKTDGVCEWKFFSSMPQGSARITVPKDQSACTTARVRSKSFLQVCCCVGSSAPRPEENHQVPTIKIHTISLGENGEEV

[9] = molecular target: D(3) dopamine receptor (Rattus norvegicus, UniProt P19020); test: Binding affinity of [3H]spiperone towards Dopamine receptor D3 in cloned mammalian receptor expressed in cultured cells or from rat whole brain.; assay type: cell-based
Outline: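 Radioligand displacement on membranes from cloned mammalian receptors expressed in cultured cells. D1 used [3H]SCH23390 and D3 used [3H]spiperone.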

[10] = molecular target: T5, Adrenergic receptor alpha-2 (Rattus norvegicus, UniProt P22086+P19328+P22909); test: […] against binding of [3H]clonidine to cloned mammalian Alpha-2 adrenergic receptor expressed in cultured cells or from rat whole brain
T5 sequence (P22086 whole entry): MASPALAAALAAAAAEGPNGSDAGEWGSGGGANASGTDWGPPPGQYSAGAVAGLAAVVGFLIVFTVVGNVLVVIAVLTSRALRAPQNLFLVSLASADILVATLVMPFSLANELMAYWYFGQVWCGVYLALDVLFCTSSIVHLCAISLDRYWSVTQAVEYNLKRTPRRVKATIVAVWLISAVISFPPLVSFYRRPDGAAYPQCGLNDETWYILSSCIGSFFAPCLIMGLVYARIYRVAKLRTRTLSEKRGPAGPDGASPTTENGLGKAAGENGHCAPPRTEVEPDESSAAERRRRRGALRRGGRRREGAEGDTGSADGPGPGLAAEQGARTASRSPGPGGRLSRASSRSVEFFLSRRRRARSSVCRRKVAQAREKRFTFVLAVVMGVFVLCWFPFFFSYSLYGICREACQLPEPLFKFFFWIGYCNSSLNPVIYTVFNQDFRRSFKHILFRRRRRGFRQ
T5 sequence (P19328 whole entry): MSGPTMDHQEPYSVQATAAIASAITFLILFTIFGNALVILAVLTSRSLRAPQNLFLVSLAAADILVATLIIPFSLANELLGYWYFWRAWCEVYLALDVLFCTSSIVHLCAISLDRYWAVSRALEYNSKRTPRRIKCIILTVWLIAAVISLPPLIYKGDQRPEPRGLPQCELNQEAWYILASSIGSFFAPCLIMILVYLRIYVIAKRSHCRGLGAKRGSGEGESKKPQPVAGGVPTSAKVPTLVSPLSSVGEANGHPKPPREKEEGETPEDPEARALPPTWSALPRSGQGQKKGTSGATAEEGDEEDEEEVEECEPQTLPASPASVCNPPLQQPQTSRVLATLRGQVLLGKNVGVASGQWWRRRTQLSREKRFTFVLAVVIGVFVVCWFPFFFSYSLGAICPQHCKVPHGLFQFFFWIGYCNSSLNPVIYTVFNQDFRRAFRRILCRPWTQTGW
T5 sequence (P22909 whole entry): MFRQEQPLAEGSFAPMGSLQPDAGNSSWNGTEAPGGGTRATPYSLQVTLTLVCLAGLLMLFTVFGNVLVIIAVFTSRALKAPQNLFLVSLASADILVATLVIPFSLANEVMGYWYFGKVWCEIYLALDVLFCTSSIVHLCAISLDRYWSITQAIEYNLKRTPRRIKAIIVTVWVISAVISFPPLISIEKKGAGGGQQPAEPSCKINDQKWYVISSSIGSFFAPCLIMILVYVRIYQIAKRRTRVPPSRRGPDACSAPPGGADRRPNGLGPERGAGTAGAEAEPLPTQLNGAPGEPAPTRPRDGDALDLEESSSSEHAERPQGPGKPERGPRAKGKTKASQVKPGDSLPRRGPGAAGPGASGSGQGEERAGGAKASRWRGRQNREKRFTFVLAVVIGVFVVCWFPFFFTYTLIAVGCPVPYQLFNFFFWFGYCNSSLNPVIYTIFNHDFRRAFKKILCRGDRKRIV

[11] = molecular target: Translocator protein (Mus musculus, UniProt P50637); test: Displacement of [3H]PK11195 binding from peripheral benzodiazepine receptor in MA-10 mouse tumor Leydig cells; assay type: cell-based
[12] = molecular target: Translocator protein (Rattus norvegicus, UniProt P16257); test: Displacement of [3H]PK11195 binding from peripheral benzodiazepine receptor in C6 rat glioma cell line; assay type: cell-based
[13] = molecular target: T3, D(2) dopamine receptor; test: Binding affinity to rat Dopamine receptor D2 expressed in CHO cells was determined using [3H]U-86170 as radioligand

Sequence of D(3) dopamine receptor (P19020 whole entry): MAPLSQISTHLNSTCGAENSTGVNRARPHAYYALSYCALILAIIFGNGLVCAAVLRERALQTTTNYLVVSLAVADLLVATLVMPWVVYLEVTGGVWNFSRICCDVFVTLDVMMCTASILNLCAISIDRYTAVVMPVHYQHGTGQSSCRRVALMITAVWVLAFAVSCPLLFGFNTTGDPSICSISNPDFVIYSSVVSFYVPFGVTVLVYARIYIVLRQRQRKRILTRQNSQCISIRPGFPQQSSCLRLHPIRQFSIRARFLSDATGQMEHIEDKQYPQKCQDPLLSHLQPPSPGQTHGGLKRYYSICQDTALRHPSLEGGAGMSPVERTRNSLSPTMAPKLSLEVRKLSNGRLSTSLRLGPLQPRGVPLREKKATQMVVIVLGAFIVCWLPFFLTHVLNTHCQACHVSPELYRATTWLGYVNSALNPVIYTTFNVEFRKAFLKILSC
Sequence of D(1A) dopamine receptor (P18901 whole entry): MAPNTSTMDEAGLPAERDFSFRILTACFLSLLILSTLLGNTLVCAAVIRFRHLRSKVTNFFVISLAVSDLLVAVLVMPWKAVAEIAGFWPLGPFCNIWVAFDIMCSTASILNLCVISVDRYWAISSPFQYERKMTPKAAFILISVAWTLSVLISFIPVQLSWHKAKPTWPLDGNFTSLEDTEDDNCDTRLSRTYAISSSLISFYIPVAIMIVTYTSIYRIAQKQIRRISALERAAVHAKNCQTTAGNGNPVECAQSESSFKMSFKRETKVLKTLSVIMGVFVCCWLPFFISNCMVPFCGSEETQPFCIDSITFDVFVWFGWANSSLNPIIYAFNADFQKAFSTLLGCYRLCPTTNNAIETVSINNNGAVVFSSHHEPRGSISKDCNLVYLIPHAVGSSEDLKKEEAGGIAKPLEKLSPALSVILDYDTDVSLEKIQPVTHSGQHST
T3 sequence (P61169 whole entry): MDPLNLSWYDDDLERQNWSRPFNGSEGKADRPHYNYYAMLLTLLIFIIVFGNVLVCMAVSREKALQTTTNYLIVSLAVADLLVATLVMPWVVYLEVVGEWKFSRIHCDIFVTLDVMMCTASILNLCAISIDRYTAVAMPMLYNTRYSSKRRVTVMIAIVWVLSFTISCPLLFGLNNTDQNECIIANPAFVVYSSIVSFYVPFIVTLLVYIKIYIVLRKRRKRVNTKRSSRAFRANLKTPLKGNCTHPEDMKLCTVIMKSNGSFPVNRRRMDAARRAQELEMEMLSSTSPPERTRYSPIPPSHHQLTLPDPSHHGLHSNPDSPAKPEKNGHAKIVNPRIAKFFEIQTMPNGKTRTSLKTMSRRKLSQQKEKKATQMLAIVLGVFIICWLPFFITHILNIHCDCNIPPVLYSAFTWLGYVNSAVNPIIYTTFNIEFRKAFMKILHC
Sequence of Translocator protein (Mus musculus, UniProt P50637) (P50637 whole entry, looked up): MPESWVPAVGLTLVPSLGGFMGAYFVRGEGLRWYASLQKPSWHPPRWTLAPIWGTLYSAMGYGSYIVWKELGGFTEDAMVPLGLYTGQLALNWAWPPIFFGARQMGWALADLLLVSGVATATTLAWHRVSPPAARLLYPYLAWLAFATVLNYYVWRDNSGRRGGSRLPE
Sequence of Translocator protein (Rattus norvegicus, UniProt P16257) (P16257 whole entry, looked up): as the sequence (P50637 whole entry, looked up) above, with P2S, E3Q, V67I, D77E, A110V, L113M, V149M, P168T counted along it

SMILES	Ki [1] [nM]	Ki [2] [nM]	inhibition [3] [%]	Ki [4] [nM]	Ki [5] [nM]	Ki [6] [nM]	inhibition [7] [%]	Ki [8] [nM]	Ki [9] [nM]	Ki [10] [nM]	IC50 [11] [nM]	IC50 [12] [nM]	Ki [13] [nM]
COc1cc2c(cc1OC)C(CCN1CCN(c3ccc(F)cc3)CC1)OCC2 (stereo unspecified)	93	2.1	100	24	400	26	75						
COc1ccc(N2CCN(CCC3OCCc4ccccc43)CC2)cc1 (stereo unspecified)	1100	76		1.4	1100	> 2400		1280	1200	1800			
NS(=O)(=O)c1ccc(N2CCN(CC[C@H]3OCCc4ccccc43)CC2)cc1	2400		41	100	5600		15		2900				
COc1ccc(N2CCN(CC[C@H]3OCCc4ccccc43)CC2)cc1	> 1600	30	36	25	> 1800	> 2400	0		220				
Cc1ccc2c(c1)C(N1CCN(C)CC1)=Nc1cccnc1N2				21									
Fc1ccc(N2CCN(CCC3OCCc4ccccc43)CC2)cc1 (stereo unspecified)	120	5.8		3	160	410		38	240	140			
CCCCCCN(CCCCCC)C(=O)Cc1c(-c2ccc(F)cc2)[nH]c2ccccc12											10	10	
CN1C(=O)CN=C(c2ccc(Cl)cc2)c2cc(Cl)ccc21 [RO-54864]											10		
NS(=O)(=O)c1ccc(N2CCN(CC[C@@H]3OCCc4ccccc43)CC2)cc1 [SONEPIPRAZOLE]	> 3700	> 1800		7.2	> 4300			> 4900	5800	> 2600			
COc1ccc(N2CCN(CC[C@@H]3OCCc4ccccc43)CC2)cc1	490	28	20	2.2		> 2400	9		1300				790
